ChEMBL document CHEMBL4428023, “1,4-Dihydropyridines Active on the SIRT1/AMPK Pathway Ameliorate Skin Repair and Mitochondrial Function and Exhibit Inhibition of Proliferation in Cancer Cells” (J Med Chem, 2016)
Activity calls are given as the source filed them. No cut-off for these calls is given here.

Columns and labels:
[1] = molecular target: T1, NAD-dependent protein deacetylase sirtuin-1 (Homo sapiens) (UniProt Q96EB6); experiment: Activation of full-length GST-tagged recombinant human SIRT1 assessed as enzyme activity obtained without subtraction of intrinsic fluorescence using p53-based untagged peptide as substrate at 50 uM after 30 mins by SIRTainty assay
T1 sequence (whole entry): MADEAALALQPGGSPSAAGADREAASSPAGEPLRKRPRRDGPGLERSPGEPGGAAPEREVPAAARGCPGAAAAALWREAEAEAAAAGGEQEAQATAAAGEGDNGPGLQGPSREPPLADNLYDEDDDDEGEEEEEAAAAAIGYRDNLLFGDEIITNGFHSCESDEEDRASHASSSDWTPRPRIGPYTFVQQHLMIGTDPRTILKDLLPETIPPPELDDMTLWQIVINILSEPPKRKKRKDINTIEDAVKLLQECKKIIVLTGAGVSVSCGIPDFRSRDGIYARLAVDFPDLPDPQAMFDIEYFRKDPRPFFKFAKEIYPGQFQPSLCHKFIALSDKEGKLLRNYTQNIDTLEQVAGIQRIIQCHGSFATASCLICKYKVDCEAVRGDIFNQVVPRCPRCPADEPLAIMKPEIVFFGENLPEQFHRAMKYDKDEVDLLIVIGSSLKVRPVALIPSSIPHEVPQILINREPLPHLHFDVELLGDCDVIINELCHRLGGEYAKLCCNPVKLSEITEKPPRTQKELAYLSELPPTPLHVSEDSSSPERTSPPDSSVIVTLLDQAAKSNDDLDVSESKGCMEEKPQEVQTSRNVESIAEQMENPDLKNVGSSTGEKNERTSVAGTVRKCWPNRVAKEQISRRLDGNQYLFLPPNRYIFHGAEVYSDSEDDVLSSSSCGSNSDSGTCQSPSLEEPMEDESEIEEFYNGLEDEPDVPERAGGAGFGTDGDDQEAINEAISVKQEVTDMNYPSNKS

[2] = molecular target: T1, NAD-dependent protein deacetylase sirtuin-1 (Homo sapiens); experiment: Activation of full-length GST-tagged recombinant human SIRT1 assessed as enzyme activity obtained with subtraction of intrinsic fluorescence using p53-based untagged peptide as substrate at 50 uM after 30 mins by SIRTainty assay
[3] = test system: C2C12; experiment: Activation of AMPK/SIRT1 in mouse C2C12 cells assessed as increase in mitochondrial density at 30 uM after 16 hrs by Mitotracker Green staining-based confocal microscopy; format: cell-based
Procedure, shortened: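 Murine C2C12 myoblasts plated on coverslips and grown overnight at 37 °C, 5% CO2. Then switched to serum-free HBSS, pH 7.4, and treated 16 h at 30 µM, alone or with 5 µM compound C or EX-527. Mitotracker Green (200 nM final) added for the last 30 min. Cells fixed in 4% paraformaldehyde, permeabilized and imaged by confocal microscopy, with settings fixed on untreated cells. Plate fluorescence also quantified.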

[4] = test system: HaCaT; experiment: Activation of AMPK/SIRT1 in human HaCaT cells assessed as nitric oxide production at 1 uM incubated for 1 hr by DAF-2D staining-based fluorescence assay; format: cell-based
Procedure, shortened: (§1)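 HaCaT keratinocytes grown in DMEM with 10% FBS and antibiotics. Cells treated 1 h (single-point 1 µM; dose-response at 5, 25, 50 µM). 5 µM DAF-2D added to complete medium. Cells then washed in PBS, trypsinized and analysed by flow cytometry for DAF fluorescence (ex 485/em 538 nm). Read-out is % DAF-positive cells relative to DMSO control.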

[5] = test system: M14; experiment: Antiproliferative activity against human M14 cells assessed as cell viability after 72 hrs by MTT assay; format: functional, cell-based; conditions: M14, 72 h
Procedure, shortened: (§2)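 Cells grown in RPMI with 10% fetal calf serum and penicillin, seeded in sextuplicate at 3 × 10^3 cells/well. After 24 h, cells were exposed 72 h to 5–200 µM. Viability was measured by MTT and expressed as treated/untreated × 100. IC50 was calculated from three independent experiments, reported as mean ± SD.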

[6] = test system: SK-OV-3; experiment: Antiproliferative activity against human SKOV3 cells assessed as cell viability after 72 hrs by MTT assay; format: functional, cell-based; conditions: SK-OV-3, 72 h
Procedure, shortened: as §2

[7] = test system: HT-29; experiment: Antiproliferative activity against human HT-29 cells assessed as cell viability after 72 hrs by MTT assay; format: functional, cell-based; conditions: HT-29, 72 h
Procedure, shortened: as §2

[8] = test system: NCI-H1299; experiment: Antiproliferative activity against human NCI-H1299 cells assessed as cell viability after 72 hrs by MTT assay; format: functional, cell-based; conditions: NCI-H1299, 72 h
Procedure, shortened: as §2

[9] = test system: A549; experiment: Antiproliferative activity against human A549 cells assessed as cell viability after 72 hrs by MTT assay; format: functional, cell-based; conditions: A549, 72 h
Procedure, shortened: as §2

[10] = molecular target: T1, NAD-dependent protein deacetylase sirtuin-1 (Homo sapiens); experiment: Activation of SIRT1 in human M14 cells assessed as deacetylation of acetyl-H4K16 after 48 hrs by Western blotting method; format: cell-based
Procedure, shortened: (§3)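 M14 melanoma and H1299 lung cancer cells treated 48 h at 5, 10 and 20 µM. Total protein extracts immunoblotted for acetyl-H4K16, with β-actin as loading control. Detection by HRP secondary antibodies and enhanced chemiluminescence. Bands quantified by densitometry.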

[11] = test system: LoVo; experiment: Antiproliferative activity against human LoVo cells assessed as cell viability after 72 hrs by MTT assay; format: functional, cell-based
Procedure, shortened: as §2

[12] = test system: HaCaT; experiment: Activation of AMPK/SIRT1 in human HaCaT cells assessed as nitric oxide production at 10 uM incubated for 1 hr in presence of compound C by DAF-2D staining-based fluorescence assay; format: cell-based
Procedure, shortened: (§4)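 HaCaT cells in DMEM with 10% FBS. DHP (10 µM) given for 1 h alone or together with 10 µM AMPK inhibitor compound C or 10 µM SIRT1 inhibitor EX-527. Intracellular NO read by flow cytometry after loading with 5 µM DAF-2D in medium (ex 485/em 538 nm). Expressed as % DAF-positive cells versus DMSO.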

[13] = test system: A2780; experiment: Antiproliferative activity against human A2780 cells assessed as cell viability after 72 hrs by MTT assay; format: functional, cell-based; conditions: A2780, 72 h
Procedure, shortened: as §2

[14] = test system: HEY; experiment: Antiproliferative activity against human HEY cells assessed as cell viability after 72 hrs by MTT assay; format: functional, cell-based
Procedure, shortened: as §2

[15] = molecular target: T1, NAD-dependent protein deacetylase sirtuin-1 (Homo sapiens); experiment: Activation of SIRT1 in human NCI-H1299 cells assessed as deacetylation of acetyl-H4K16 after 48 hrs by Western blotting method; format: cell-based
Procedure, shortened: as §3

[16] = Antiproliferative activity against human SAN cells assessed as cell viability after 72 hrs by MTT assay; format: functional, cell-based
Procedure, shortened: as §2

[17] = test system: Caov-3 cell line; experiment: Antiproliferative activity against human Caov3 cells assessed as cell viability after 72 hrs by MTT assay; format: functional, cell-based; conditions: Caov-3, 72 h
Procedure, shortened: as §2

[18] = test system: HaCaT; experiment: Activation of AMPK/SIRT1 in human HaCaT cells assessed as nitric oxide production at 10 uM incubated for 1 hr in presence of EX-527 by DAF-2D staining-based fluorescence assay; format: cell-based
Procedure, shortened: as §4

[19] = molecular target: T1, NAD-dependent protein deacetylase sirtuin-1 (Homo sapiens); conditions: HaCaT, 1 uM
[20] = molecular target: 3',5'-cyclic-AMP phosphodiesterase 4D (Homo sapiens) (UniProt Q08499); experiment: Inhibition of recombinant human PDE4D assessed as phosphate release using cAMP as substrate at 50 uM after 60 mins by malachite green assay
3',5'-cyclic-AMP phosphodiesterase 4D (Homo sapiens), sequence (Q08499 whole entry): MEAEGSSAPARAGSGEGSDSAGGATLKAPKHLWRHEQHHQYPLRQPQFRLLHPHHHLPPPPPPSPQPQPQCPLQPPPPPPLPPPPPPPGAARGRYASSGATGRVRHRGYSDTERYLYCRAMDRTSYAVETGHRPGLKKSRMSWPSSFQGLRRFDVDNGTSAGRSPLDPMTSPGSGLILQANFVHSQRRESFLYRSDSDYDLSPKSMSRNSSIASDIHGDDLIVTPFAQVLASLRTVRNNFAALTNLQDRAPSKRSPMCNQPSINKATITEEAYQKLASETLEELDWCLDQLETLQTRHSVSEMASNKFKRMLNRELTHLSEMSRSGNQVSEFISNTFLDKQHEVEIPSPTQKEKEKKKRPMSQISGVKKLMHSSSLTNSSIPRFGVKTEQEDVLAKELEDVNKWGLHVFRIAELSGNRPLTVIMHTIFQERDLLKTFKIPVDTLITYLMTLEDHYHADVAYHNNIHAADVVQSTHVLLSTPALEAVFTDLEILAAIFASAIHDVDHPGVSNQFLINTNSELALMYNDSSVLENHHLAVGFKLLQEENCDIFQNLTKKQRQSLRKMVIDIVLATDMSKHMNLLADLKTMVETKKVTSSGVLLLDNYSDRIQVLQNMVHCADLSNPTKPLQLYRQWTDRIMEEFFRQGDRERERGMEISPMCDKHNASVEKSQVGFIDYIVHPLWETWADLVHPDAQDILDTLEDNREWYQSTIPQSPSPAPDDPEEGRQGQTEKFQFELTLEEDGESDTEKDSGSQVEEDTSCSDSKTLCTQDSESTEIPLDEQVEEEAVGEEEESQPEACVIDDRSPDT
Procedure, shortened: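 Recombinant human PDE4D (20 mU) in 10 mM Tris-HCl pH 7.4 with cAMP substrate. Compounds at 50 µM in DMSO; rolipram 10 µM as positive control. Incubated 60 min at 37 °C, then phosphate release measured by malachite green absorbance at 620 nm. Mean of three determinations.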

[21] = test system: HaCaT; experiment: Activation of AMPK/SIRT1 in human HaCaT cells assessed as nitric oxide production incubated for 1 hr by DAF-2D staining-based fluorescence assay; format: cell-based
Procedure, shortened: as §1

[22] = molecular target: T1, NAD-dependent protein deacetylase sirtuin-1 (Homo sapiens); experiment: Activation of SIRT1 in […] at 1 uM by fluorimetric assay; format: cell-free; conditions: HaCaT, TDE = time-dependent effect
[23] = test system: Mus musculus; experiment: Wound healing activity in CD1 mouse assessed as decrease in epithelial gap at 1 uM administered topically on wound everyday for 14 days by biopsy punch assay; format: functional, organism-based
Procedure, shortened: (§5)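 Male CD1 mice, 8 weeks old, anaesthetized i.p. with medetomidine 1 mg/kg plus ketamine 75 mg/kg, then biopsy-punch wounded. Compound (1 µM) in 20 µL saline applied directly to the wound daily for 14 days; solvent-treated group as control. Epithelial gap and % wound closure followed over time.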

[24] = test system: Mus musculus; experiment: Wound healing activity in CD1 mouse assessed as increased wound closure at 1 uM administered topically on wound everyday for 14 days by biopsy punch assay; format: functional, organism-based
Procedure, shortened: as §5

[25] = molecular target: T1, NAD-dependent protein deacetylase sirtuin-1 (Homo sapiens); experiment: Activation of SIRT1 in human HaCaT cells assessed as H4K16 deacetylation at 1 uM after 1 hr by Western blotting method; format: cell-based
Procedure, shortened: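 HaCaT cells treated 1 h at 1 µM, DMSO as solvent control. Cells lysed in Laemmli buffer and immunoblotted for acetyl-H4K16 (1:1000), with total histone H4 as loading control. Bands quantified by densitometry. At least three independent experiments.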

[26] = Antagonist activity at calcium channel in guinea pig smooth muscle assessed as inhibition of calcium-induced contraction in K+-depolarized aortic strips; conditions: Cavia porcellus
[27] = test system: HaCaT; experiment: Activation of AMPK/SIRT1 in human HaCaT cells assessed as nitric oxide production up to 50 uM incubated for 1 hr by DAF-2D staining-based fluorescence assay; format: cell-based
Procedure, shortened: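 HaCaT keratinocytes in DMEM with 10% FBS; treated 1 h (dose-response at 5, 25, 50 µM; screen at 1 µM), DMSO solvent control. 5 µM DAF-2D added to the medium; cells washed, trypsinized and analysed by flow cytometry. Read-out is % DAF-positive cells relative to DMSO.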

[28] = test system: C2C12; experiment: Activation of AMPK/SIRT1 in mouse C2C12 cells assessed as increase in mitochondrial density at 30 uM after 16 hrs by Mitotracker Green staining-based confocal microscopy in presence of EX-527; format: cell-based
Procedure, shortened: (§6)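 C2C12 myoblasts plated overnight, then in serum-free HBSS pH 7.4 and treated 16 h at 30 µM, alone or with 5 µM inhibitor (EX-527 or compound C). Mitotracker Green at 200 nM final was added for the last 30 min. Cells were fixed in 4% paraformaldehyde, permeabilized with Triton X-100 and imaged by confocal microscopy with fixed settings. Alternatively, mitochondrial fluorescence was quantified in plates.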

[29] = species on record: Cavia porcellus; experiment: Potency index, ratio of potency for test compound to potency for nifedipine for inhibition of calcium channel in guinea pig ileum longitudinal smooth muscle assessed as inhibition of calcium-induced contraction; format: tissue-based
[30] = test system: C2C12; experiment: Activation of AMPK/SIRT1 in mouse C2C12 cells assessed as increase in mitochondrial density at 30 uM after 16 hrs by Mitotracker Green staining-based confocal microscopy in presence of compound C; format: cell-based
Procedure, shortened: as §6

[31] = species on record: Cavia porcellus; experiment: Antagonist activity at calcium channel in guinea pig smooth muscle assessed as inhibition of calcium-induced contraction in K+-depolarized aortic strips at 50 uM
Procedure, shortened: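 Guinea-pig isolated aortic strips depolarized with 80 mM K+; read-out is percent inhibition of calcium-induced contraction.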

SMILES	Activity [1] [%]	Activity [2] [%]	Activity [3]	Activity [4]	Activity [12]	Activity [18]	inhibition [20]	Activity [21]	Activity [22]	Activity [23]	Activity [24]	Activity [25]	other results
O=C(O)C1=CN(Cc2ccccc2)C=C(C(=O)O)C1c1ccco1	41	41	inactive	–	–	–	–	–	–	–	–	–	–
CCOC(=O)C1=CN(Cc2ccccc2)C=C(C(=O)OCC)C1c1ccc(CN2CCN(C)CC2)cc1	152	68	–	Active	inactive	inactive	–	–	–	–	–	–	IC50 [5]: 8 µM; IC50 [6]: 35 µM; IC50 [7]: 11 µM; IC50 [8]: 24 µM; IC50 [9]: 20 µM; Activity [10]: Dose-dependent effect; IC50 [11]: 15 µM; IC50 [13]: 10 µM; IC50 [14]: 15 µM; Activity [15]: Dose-dependent effect; IC50 [16]: 16 µM; IC50 [17]: 24 µM
CC(NC(=O)c1ccccc1/N=C/c1c(O)ccc2ccccc12)c1ccccc1 (stereo not drawn)	–	–	–	–	–	–	–	–	–	–	–	–	inhibition [19]: Active
CCOC(=O)C1=CN(Cc2ccccc2)C=C(C(=O)OCC)C1c1ccco1	294	64	–	Active	–	–	inactive	Dose-dependent effect	Tde	Active	Active	Active	–
COC(=O)C1=C(C)NC(C)=C(C(=O)OC)C1c1ccccc1[N+](=O)[O-] [NIFEDIPINE]	–	–	–	–	–	–	–	–	–	–	–	–	IC50 [26]: 0.009 µM; Activity [27]: inactive
CCOC(=O)C1=CN(Cc2ccccc2)C=C(C(=O)OCC)C1c1ccsc1	404	126	Active	Active	inactive	inactive	inactive	Dose-dependent effect	Tde	Active	Active	Active	Activity [28]: inactive; Ratio [29]: 266; Activity [30]: inactive; inhibition [31]: 13%
